Experimental findings from ChEMBL document CHEMBL5038571, “Design and Synthesis of EZH2-Based PROTACs to Degrade the PRC2 Complex for Targeting the Noncatalytic Activity of EZH2” (J Med Chem, 2021) are described below.

The test system of test [1] is WSUDLCL2. Briefly: Antiproliferative activity against human WSUDLCL2 cells harboring EZH2-Y641F mutant assessed as inhibition of cell growth incubated for 3 to 7 days by optical microscopic analysis (Rvb= 4.92 uM). It counts as functional, cell-based.
Test [2] has as its target T1, Protein cereblon/Histone-lysine N-methyltransferase EZH2 (Homo sapiens) (UniProt Q15910+Q96SW2). Description: PROTAC activity at CRBN E3 ligase/EZH2 in PRC2 complex in human WSUDLCL2 cells assessed as downregulation of SUZ12 expression at 1 uM pretreated with lenalidomide for 4 hrs followed by compound addition and measured after 48 hrs by Western blot analysis. It counts as cell-based. Summed up:
(§1)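 WSU-DLCL-2 cells pretreated 4 h with the named inhibitor, then compound added and incubated a further 48 h. EZH2, SUZ12, EED and RbAp48 measured by western blot (nitrocellulose transfer, skim-milk block, primary antibody overnight at 4 °C, chemiluminescent detection).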

Test [3] concerns the target T1, Protein cereblon/Histone-lysine N-methyltransferase EZH2 (Homo sapiens). Description: PROTAC activity at CRBN E3 ligase/EZH2 in PRC2 complex in human WSUDLCL2 cells assessed as downregulation of SUZ12 expression at 1 uM pretreated with GSK126 for 4 hrs followed by compound addition and measured after 48 hrs by Western blot analysis. The class given is cell-based. The method in brief: as §1
(In general: In western blotting, separated proteins are transferred to a membrane and probed.)

Test [4] shares this target. Briefly: PROTAC activity at CRBN E3 ligase/EZH2 in PRC2 complex in human WSUDLCL2 cells assessed as induction of EZH2 degradation incubated for 48 hrs by Western blot analysis. As to conditions: dose 1-10 µM. It counts as cell-based. Summed up:
(§2)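 WSU-DLCL-2 cells treated 48 h (1 μM for the single-concentration screen), lysed; SDS-PAGE, nitrocellulose transfer, 5% milk block, primary antibody 4 °C overnight, chemiluminescence. Bands quantified by densitometry, normalized to GAPDH, expressed relative to DMSO-treated cells; mean ± SD of three independent experiments, t-test.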

The target is the same in test [5]. Briefly: PROTAC activity at CRBN E3 ligase/EZH2 in PRC2 complex in human WSUDLCL2 cells assessed as downregulation of EED expression at 1 uM pretreated with GSK126 for 4 hrs followed by compound addition and measured after 48 hrs by Western blot analysis. It counts as cell-based. The method in brief:
as §1

Test [6] has the same target. Description: PROTAC activity at CRBN E3 ligase/EZH2 in PRC2 complex in human WSUDLCL2 cells assessed as increase in SUZ12 ubiquitination at 1 uM measured after 48 hrs by co-immunoprecipitation assay. The class given is cell-based. The method in brief: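 WSU-DLCL-2 cells treated with 1 μM compound for 48 h and lysed in RIPA buffer. Lysates incubated with antibodies overnight at 4 °C, then 3 h with Protein G agarose beads at 4 °C. Proteins eluted in IP buffer and ubiquitination of the target probed by immunoblot.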

Test [7] relates to MDA-MB-468. Briefly: Downregulation of […] mRNA expression in human MDA-MB-468 cells at 10 uM incubated for 48 hrs by qRT-PCR analysis. It counts as functional, cell-based. Summed up: (§3)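 Cells treated 48 h. Total RNA extracted with Trizol, reverse-transcribed, and SYBR RT-qPCR run: 95 °C 30 s, then 40 cycles of 95 °C 6 s and 60 °C 20 s. mRNA normalized to the DMSO-treated group. Mean SD of three independent experiments, t-test versus DMSO.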
Background: Quantitative PCR measures a nucleic acid by following its amplification.

Test [8] has as its target T1, Protein cereblon/Histone-lysine N-methyltransferase EZH2 (Homo sapiens). Briefly: PROTAC activity at CRBN E3 ligase/EZH2 in PRC2 complex in human DU-145 cells assessed as induction of SUZ12 degradation by measuring reduction in SUZ12 protein level at 1 uM incubated for 48 hrs by Western blot analysis. The class given is cell-based. Summed up:
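Cancer cell lines exposed to 1 μM compound for 48 h. Lysates immunoblotted (SDS-PAGE, nitrocellulose, 5% milk block, primary antibody overnight at 4 °C) for EZH2, SUZ12, EED, RbAp48 and H3K27me3. Bands quantified by densitometry and normalized to GAPDH.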

Test [9] concerns MDA-MB-468. Description: Downregulation of ARL6IP mRNA expression in human MDA-MB-468 cells at 10 uM incubated for 48 hrs by qRT-PCR analysis. It counts as functional, cell-based. The method in brief: as §3
The test system of test [10] is WSUDLCL2. Briefly: Effect on Histone H3 methylation in human WSUDLCL2 cells assessed as reduction in H3K4me3 levels at upto 10 uM incubated for 48 hrs by Western blot analysis. It counts as functional, cell-based. The note with it: dose microM <=10, time 48.0 hrs. The method in brief: (§4)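 Lysates run on SDS-PAGE and transferred to nitrocellulose. Membranes blocked with 5% skim milk for 2 h, primary antibody applied overnight at 4 °C, then secondary antibody and chemiluminescent detection of histone H3 methylation marks.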

The target of test [11] is T1, Protein cereblon/Histone-lysine N-methyltransferase EZH2 (Homo sapiens). Description: PROTAC activity at CRBN E3 ligase/EZH2 in PRC2 complex in human WSUDLCL2 cells assessed as induction of SUZ12 degradation incubated for 48 hrs by Western blot analysis. The class given is cell-based. The note with it: dose 1-10 µM. The method in brief:
as §2

Test [12] concerns WSUDLCL2. Description: Upregulation of ADRB2 mRNA expression in human WSUDLCL2 cells at 1 uM incubated for 48 hrs by qRT-PCR analysis. It counts as functional, cell-based. The method in brief:
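WSU-DLCL-2 or Pfeiffer cells treated 48 h. Trizol RNA extraction, reverse transcription, SYBR qPCR (95 °C 30 s; 40 cycles of 95 °C 6 s, 60 °C 20 s). mRNA normalized to DMSO-treated cells; mean ± SD of three independent experiments, t-test.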

The target in test [13] is T1, Protein cereblon/Histone-lysine N-methyltransferase EZH2 (Homo sapiens). Briefly: PROTAC activity at CRBN E3 ligase/EZH2 in PRC2 complex in human SK-OV-3 cells assessed as induction of EZH2 degradation by measuring reduction in EZH2 protein level at 1 uM incubated for 48 hrs by Western blot analysis. The class given is cell-based. The method in brief: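 Cells cultured in DMEM or RPMI 1640 with 10% FBS and 1% penicillin-streptomycin, 37 °C, 5% CO2; exposed to 1 μM compound for 48 h. Lysates run on SDS-PAGE and transferred to nitrocellulose. Blocked 2 h in 5% skim milk, primary antibody overnight at 4 °C, then secondary antibody. Chemiluminescent detection of PRC2 subunits and H3K27me3.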

Test [14] deals with WSUDLCL2. Briefly: Inhibition of PRC2 in human WSUDLCL2 cells assessed as suppression H3K27 trimethylation at 10 uM incubated for 48 hrs by Western blot analysis. The class given is cell-based. Summed up:
as §4

Test [15] has as its target T1, Protein cereblon/Histone-lysine N-methyltransferase EZH2 (Homo sapiens). Description: PROTAC activity at CRBN E3 ligase/EZH2 in PRC2 complex in human WSUDLCL2 cells assessed as downregulation of RbAp48 expression at 1 uM pretreated with EPZ6438 for 4 hrs followed by compound addition and measured after 48 hrs by Western blot analysis. The class given is cell-based. The method in brief: as §1

Test [16] deals with WSUDLCL2. Briefly: Effect on Histone H3 methylation in human WSUDLCL2 cells assessed as reduction in H3K9me3 levels at upto 10 uM incubated for 48 hrs by Western blot analysis. It counts as functional, cell-based. As to conditions: dose microM <=10, time 48.0 hrs. The method in brief: as §4
Another test has as its system A549. Briefly: Downregulation of CEP76 mRNA expression in human A549 cells at 10 uM incubated for 48 hrs by qRT-PCR analysis. It counts as functional, cell-based. Summed up:
as §3

Test [17] addresses T1, Protein cereblon/Histone-lysine N-methyltransferase EZH2 (Homo sapiens). Briefly: PROTAC activity at CRBN E3 ligase/EZH2 in PRC2 complex in human WSUDLCL2 cells assessed as reduction in H3K27me3 protein level at 1 uM measured after 48 to 72 hrs by Western blot analysis. The note with it: time 48-72 hrs. It counts as cell-based.
Test [18] shares this target. Description: PROTAC activity at CRBN E3 ligase/EZH2 in PRC2 complex in human WSUDLCL2 cells assessed as induction of RbAp48 degradation at 1 uM incubated for 48 hrs by Western blot analysis relative to control. The class given is cell-based. The method in brief: as §2

Calls of active or inactive are those of the source. The rule behind the calls is not given here.

T1 sequence (Q15910 whole entry, looked up): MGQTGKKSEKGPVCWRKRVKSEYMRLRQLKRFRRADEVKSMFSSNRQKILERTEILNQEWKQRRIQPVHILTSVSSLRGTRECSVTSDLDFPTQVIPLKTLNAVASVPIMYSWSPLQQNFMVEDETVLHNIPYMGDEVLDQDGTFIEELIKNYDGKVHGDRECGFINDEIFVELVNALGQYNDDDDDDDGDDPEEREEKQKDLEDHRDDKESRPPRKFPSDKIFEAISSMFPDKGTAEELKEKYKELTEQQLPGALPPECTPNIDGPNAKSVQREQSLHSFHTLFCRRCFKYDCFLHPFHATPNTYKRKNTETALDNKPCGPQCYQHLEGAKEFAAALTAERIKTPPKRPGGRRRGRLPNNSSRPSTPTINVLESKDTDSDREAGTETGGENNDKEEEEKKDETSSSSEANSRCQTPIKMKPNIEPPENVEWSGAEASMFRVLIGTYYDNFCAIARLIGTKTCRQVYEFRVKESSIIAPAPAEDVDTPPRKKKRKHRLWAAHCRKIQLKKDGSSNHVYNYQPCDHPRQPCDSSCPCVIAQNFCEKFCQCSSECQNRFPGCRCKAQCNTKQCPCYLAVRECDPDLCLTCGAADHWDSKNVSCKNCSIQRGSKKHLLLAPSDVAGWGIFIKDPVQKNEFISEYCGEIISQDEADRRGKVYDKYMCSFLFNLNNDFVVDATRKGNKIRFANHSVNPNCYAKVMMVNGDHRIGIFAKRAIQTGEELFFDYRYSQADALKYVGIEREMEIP
T1 sequence (Q96SW2 whole entry, looked up): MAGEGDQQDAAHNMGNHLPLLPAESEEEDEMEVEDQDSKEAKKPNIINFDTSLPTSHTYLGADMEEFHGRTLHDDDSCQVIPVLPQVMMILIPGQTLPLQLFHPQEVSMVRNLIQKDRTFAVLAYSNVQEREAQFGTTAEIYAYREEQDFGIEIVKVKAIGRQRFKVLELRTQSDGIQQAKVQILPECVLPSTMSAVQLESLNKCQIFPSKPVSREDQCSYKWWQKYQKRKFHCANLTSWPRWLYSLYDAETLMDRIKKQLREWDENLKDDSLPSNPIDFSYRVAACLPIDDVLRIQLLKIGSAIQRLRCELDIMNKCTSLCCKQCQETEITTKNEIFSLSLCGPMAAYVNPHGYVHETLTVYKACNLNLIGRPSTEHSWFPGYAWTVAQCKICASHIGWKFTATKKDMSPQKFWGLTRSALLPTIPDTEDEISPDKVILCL

For the molecule `CCN(c1cc(-c2ccc(CN3CCN(CCCCCCCOc4cccc5c4C(=O)N(C4CCC(=O)NC4=O)C5=O)CC3)cc2)cc(C(=O)NCc2c(C)cc(C)[nH]c2=O)c1C)C1CCOCC1` (centres undefined), the IC50 with WSUDLCL2 [1] stood at 3.69 µM. In addition, the outcome (in test [2]; in test [3]; in test [5]; in the test on WSUDLCL2 [10]; in test [15]; with WSUDLCL2 [16]) was inactive. For the same molecule, the Activity entry is “Dose-Dependent Effect” in [4], “Dose-Dependent Effect” in test [11] and 74% in test [18]. In addition, the outcome (in test [6]; in the test on MDA-MB-468 [7]; in [8]; with MDA-MB-468 [9]; in the test on WSUDLCL2 [12]; in [13]) was Active. Besides, the outcome (with A549; in test [17]) was Active. Besides, the inhibition result in the test with WSUDLCL2 [14] is “Active”.

The IC50 is the concentration needed to halve the response being measured.
